Measurements as given in ChEMBL document CHEMBL4414626, “Structure-Guided Enhancement of Selectivity of Chemical Probe Inhibitors Targeting Bacterial Seryl-tRNA Synthetase” (J Med Chem, 2019).
Active and inactive are the calls of the source. No cut-off for these calls is given here.

Experiments:
[1] = tested on: Staphylococcus aureus; assay: Antibacterial activity against Staphylococcus aureus ATCC 25923 assessed as reduction in bacterial growth incubated for 18 to 20 hrs by broth microdilution assay; format: functional
[2] = tested on: Escherichia coli; assay: Antibacterial activity against Escherichia coli ATCC 25922 assessed as reduction in bacterial growth incubated for 18 to 20 hrs by broth microdilution assay; format: functional
[3] = target: T1, Serine--tRNA ligase (Escherichia coli (strain K12), UniProt P0A8L1); assay: Binding affinity to C-terminal His10-tagged Escherichia coli B ER2560 SerRS expressed in Lemo21(DE3) SerRS assessed as dissociation constant by isothermal titration calorimetry
[4] = Solubility of the compound in HEPES buffer in presence of human N-terminal polyHis-tagged SerRS expressed in Escherichia coli BL21 (DE3) at 1000 uM; format: physicochemical
[5] = target: T1, Serine--tRNA ligase; assay: Binding affinity to C-terminal His10-tagged Escherichia coli B ER2560 SerRS expressed in Lemo21(DE3) SerRS assessed as affinity constant for first binding site by isothermal titration calorimetry
[6] = target: Serine--tRNA ligase (Escherichia coli (strain K12)) (UniProt P0A8L1); assay: Binding affinity to C-terminal His10-tagged Escherichia coli B ER2560 SerRS expressed in Lemo21(DE3) SerRS assessed as binding stoichiometry at 2:1 ratio of compound to protein by isothermal titration calorimetry
In short: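 E. coli SerRS was purified by gel filtration and dialysed overnight at 4 °C into 20 mM Tris-HCl pH 7.5, 200 mM NaCl. Ligands were made up in the same buffer and all solutions degassed. ITC ran at 25 °C: 7 µM protein in the cell was titrated with 140 µM ligand by 2 µl then 26 × 10 µl injections (20 s each, 120 s apart). Stoichiometry N came from iterative isotherm fitting; runs were in triplicate.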

[7] = target: T1, Serine--tRNA ligase; assay: Binding affinity to C-terminal His10-tagged Escherichia coli B ER2560 SerRS expressed in Lemo21(DE3) SerRS assessed as affinity constant for second binding site by isothermal titration calorimetry
[8] = target: Serine--tRNA ligase (Staphylococcus aureus (strain NCTC 8325 / PS 47), UniProt P95689); assay: Inhibition of C-terminal His10-tagged Staphylococcus aureus seg50 SerRS expressed in Lemo21(DE3) using Ap4A as substrate in presence of serine by leuconostoc mesenteroides hexokinase/glucose 6-Phosphate dehydrogenase coupled UV-visible spectrophotometry
In short: (§1)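 Continuous coupled spectrophotometric assay of the adenylate formation step with thrombin-cleaved, gel-filtered SerRS. Buffer is 50 mM HEPES pH 7.6 with 10 mM MgCl2, 50 mM KCl, 1 mM DTT and 10% DMSO. It also holds 10 mM glucose, 0.5 mM NADP+, yeast hexokinase and L. mesenteroides G6PDH. IC50 by non-linear regression.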

[9] = target: T1, Serine--tRNA ligase; assay: Inhibition of C-terminal His10-tagged Escherichia coli B ER2560 SerRS expressed in Lemo21(DE3) using Ap4A as substrate in presence of serine by leuconostoc mesenteroides hexokinase/glucose 6-Phosphate dehydrogenase coupled UV-visible spectrophotometry; in short: as §1
[10] = Selectivity index, ratio of IC50 for human N-terminal polyHis-tagged SerRS expressed in Escherichia coli BL21 (DE3) to IC50 for C-terminal His10-tagged Staphylococcus aureus seg50 SerRS expressed in Lemo21(DE3)
[11] = Selectivity index, ratio of IC50 for human N-terminal polyHis-tagged SerRS expressed in Escherichia coli BL21 (DE3) to IC50 for C-terminal His10-tagged Escherichia coli B ER2560 SerRS expressed in Lemo21(DE3)

T1 sequence (P0A8L1 whole entry): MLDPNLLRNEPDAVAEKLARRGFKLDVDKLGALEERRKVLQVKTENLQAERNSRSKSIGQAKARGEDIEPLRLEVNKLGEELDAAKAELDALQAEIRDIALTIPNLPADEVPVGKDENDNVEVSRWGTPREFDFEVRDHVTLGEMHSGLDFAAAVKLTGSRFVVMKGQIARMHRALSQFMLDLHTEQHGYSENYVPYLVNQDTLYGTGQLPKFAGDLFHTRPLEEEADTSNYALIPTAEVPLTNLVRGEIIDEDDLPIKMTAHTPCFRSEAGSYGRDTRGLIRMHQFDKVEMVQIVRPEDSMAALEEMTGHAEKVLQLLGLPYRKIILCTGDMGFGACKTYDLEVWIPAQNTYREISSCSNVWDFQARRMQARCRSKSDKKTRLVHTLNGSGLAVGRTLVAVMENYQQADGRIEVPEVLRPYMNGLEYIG
Serine--tRNA ligase (Escherichia coli (strain K12)), sequence (P0A8L1 whole entry, looked up): as the sequence (P0A8L1 whole entry) above

MIC [1] [µg/mL] | MIC [2] [µg/mL] | SMILES | also measured
> 256 | > 256 | Nc1nc(I)nc2c1ncn2[C@@H]1O[C@H](COS(=O)(=O)NC(=O)[C@@H](N)CO)[C@@H](O)[C@H]1O | –
> 256 | > 256 | C/C=C/c1nc(N)c2ncn([C@@H]3O[C@H](COS(=O)(=O)NC(=O)[C@@H](N)CO)[C@@H](O)[C@H]3O)c2n1 | –
– | – | CC1(C)O[C@@H]2[C@H](O1)[C@@H](CO)O[C@H]2n1cnc2c(N)nc(I)nc21 | IC50 [8]: 231000 nM; IC50 [9]: 285000 nM
> 256 | > 256 | Nc1nc(-c2ccco2)nc2c1ncn2[C@@H]1O[C@H](COS(=O)(=O)NC(=O)[C@@H](N)CO)[C@@H](O)[C@H]1O | –
> 256 | > 256 | Nc1ncnc2c1ncn2[C@@H]1O[C@H](COS(=O)(=O)NC(=O)[C@@H](N)CO)[C@@H](O)[C@H]1O | Kd [3]: 1.27 nM; Ratio IC50 [10]: 10; Ratio IC50 [11]: 10; Activity [6]: Active
> 256 | > 256 | Nc1nc(-c2ccsc2)nc2c1ncn2[C@@H]1O[C@H](COS(=O)(=O)NC(=O)[C@@H](N)CO)[C@@H](O)[C@H]1O | solubility [4]: Insoluble
> 256 | > 256 | Nc1nc(-c2ccccc2)nc2c1ncn2[C@@H]1O[C@H](COS(=O)(=O)NC(=O)[C@@H](N)CO)[C@@H](O)[C@H]1O | –
> 256 | > 256 | Nc1nc(Cl)nc2c1ncn2[C@@H]1O[C@H](COS(=O)(=O)NC(=O)[C@@H](N)CO)[C@@H](O)[C@H]1O | –

SMILES | MIC [1] [µg/mL] | MIC [2] [µg/mL] | also measured
Nc1nc(-c2cccnc2)nc2c1ncn2[C@@H]1O[C@H](COS(=O)(=O)NC(=O)[C@@H](N)CO)[C@@H](O)[C@H]1O | > 256 | > 256 | Kd [3]: 290 to 1920 nM; solubility [4]: Insoluble; Kd [5]: 290 nM; Activity [6]: Active; Kd [7]: 1920 nM
